Key:
MM.1S cells [1] = experiment: RNA synthesis assay, [5'-3H]uridine incorporation, MM.1S; assay type: cell-based, human
[2] = MM xenograft murine model, body weight and toxicity; assay type: in vivo, CB-17 SCID mice
In short: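 MM.1S s.c. xenografts in irradiated SCID mice; test compound at 30 or 40 mg/kg, or D5W pH5.2 vehicle, given IV by tail vein daily for 5 days once tumours reached ~100 mg. Body weight and tumour size were recorded every alternate day. Mice were euthanised by CO2 if tumour exceeded 2 cm or ulcerated.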

[3] = tested on: miR-21-3p, miR-19a-5p, miR-92a-1-5p in U266 and OPM1 cells; experiment: TaqMan specific miRNA assays; assay type: cell-based, human; settings: 50nM for 8h
In short: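 U266, OPM1 and RPMI cells were cultured for 8 h in medium alone or with 50 nM test compound. Total RNA was isolated with a mirVana kit. miR-21-3p, miR-19a-5p and miR-92a-1-5p were quantified with target-specific TaqMan MicroRNA Assays following the manufacturer's protocol.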

MM.1S cells [4] = experiment: annexin V-PI apoptosis detection; assay type: cell-based, human; settings: 50nM, 12 hours
In short: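 MM.1S cells (1 × 10⁶) were exposed to 50 nM test compound or medium for 12–24 h. Cells were stained with annexin V-FITC and PI for 15 min, and annexin V+/PI+ apoptotic cells were counted by flow cytometry.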

AMPK = settings: read-out: IC50 AMPK; in vitro cell-free kinase assay; cited from earlier work
[5] = tested on: MM cell lines (MM.1S, MM.1R, H929, U266, OPM1, RPMI); experiment: MTT cell viability assay in MM cell lines; assay type: cell-based; settings: Homo sapiens
In short: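 MM lines were grown in RPMI-1640 with 10% FBS, 2 mM L-glutamine and pen/strep, then treated with test compound (0–100 nM) for 24 and 48 h. MTT was added for 4 h at 37°C and dissolved in acidified isopropanol. Absorbance was read at 570 nm, corrected at 630 nm, with triplicate cultures.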

p35-CDK5 (K5/p35) = settings: read-out: IC50 K5/p35; in vitro cell-free kinase assay; cited from earlier work
cyclin E-CDK3 (K3/E) = settings: read-out: IC50 K3/E; in vitro cell-free kinase assay; cited from earlier work
Jak2 = settings: read-out: IC50 Jak2; in vitro cell-free kinase assay; cited from earlier work
[6] = tested on: primary tumor cells from MM patients (CD138+); experiment: MTT viability of primary tumor cells from MM patients; assay type: cell-based, human; settings: 0-100nM, MTT at 48h
In short: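 Bone marrow mononuclear cells from MM patient aspirates were separated on Ficoll-Hipaque, and plasma cells were purified by anti-CD138 magnetic bead positive selection. Cells were cultured with test compound (0–100 nM) and viability was read by MTT at 48 h (570/630 nm). Values are means ±SD of triplicate cultures.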

MM.1S cells [7] = experiment: NAD+/NADH quantification assay; assay type: cell-based, human; settings: 50nM
In short: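 MM.1S cells were cultured with 50 nM test compound and 5 × 10⁵ cells were extracted. For total NAD, extract was incubated with NAD Cycling Mix for 5 min at RT to convert NAD+ to NADH. For NADH, extract was heated at 60°C for 30 min to decompose NAD+. Developer was added for 40 min in the dark and read at 450 nm, in duplicate. Ratio = (NADt − NADH)/NADH.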

MM.1S cells [8] = experiment: cell cycle analysis by PI flow cytometry; assay type: cell-based, human; settings: 50nM, 12h
In short: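 MM.1S cells (1 × 10⁶) were cultured in medium or with 50 nM test compound for 12 and 24 h, then washed in ice-cold PBS. They were fixed in 100% ethanol for 1 h at 4°C, treated with RNase for 30 min at 37°C, and stained with propidium iodide. Cell cycle profiles were acquired by flow cytometry and modelled for phase distribution.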

C-src = settings: read-out: IC50 C-src; in vitro cell-free kinase assay; cited from earlier work
[9] = tested on: p-RNAPII S2/S5 in MM cell lines; experiment: western blot of phosphorylated RNAPII S2/S5; assay type: cell-based, human; settings: 0-8h, 25-100nM, all tested MM cell lines, immunoblot
In short: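 MM cell lines were exposed to test compound (0–100 nM) for 1, 4 and 8 h. Whole-cell lysates were run on SDS-PAGE and transferred to nitrocellulose. Blots were probed with phosphospecific antibodies to RNAPII S2/S5 and re-probed for actin, tubulin or GAPDH as loading controls.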

MEK1 = settings: read-out: IC50 MEK1; in vitro cell-free kinase assay; cited from earlier work
[10] = tested on: p53 DNA binding activity in MM.1S cells; experiment: sequence specific p53 DNA binding assay; assay type: cell-based, human; settings: 50nM, 4h
In short: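 MM.1S cells were cultured with medium or 50 nM test compound for 1, 4 and 8 h, and nuclear proteins were then isolated. Extracts were incubated overnight in wells coated with dsDNA carrying the p53 response element. Bound p53 was detected with an anti-p53 primary antibody and an HRP-linked secondary, read colorimetrically at 450 nm, in triplicate.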

[11] = tested on: p53 knockdown MM.1S cells; experiment: MTT viability of p53 shRNA knockdown MM.1S; assay type: cell-based, human; settings: p53 shRNA-transduced MM.1S versus control, MTT 48h
In short: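 MM.1S cells were transduced with lentiviral shTP53 or empty-vector particles in medium with polybrene (8 μg/ml), and medium was refreshed at 24 h. Infection was checked at 72 h by puromycin (2 μg/ml) sensitivity against parental cells, using MTT. Transduced cells were then exposed to test compound and viability was read by MTT, in triplicate cultures.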

healthy donor PBMCs = experiment: cytotoxicity in healthy donor PBMCs; assay type: cell-based, human; settings: compared with tumor cells from MM patients, 50nM
In short: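 PBMCs were obtained from healthy volunteer blood by Ficoll-Hipaque gradient separation before exposure to test compound.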

MM.1S cells [12] = experiment: DNA synthesis assay, [3H-TdR] uptake; assay type: cell-based, human; settings: BMSCs-stimulated MM.1S cells
In short: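 MM.1S cells (2–3 × 10³/well) were plated alone or with patient-derived BMSCs and exposed to varying test compound concentrations for 8 and 24 h at 37°C. [³H-TdR] ([…]) was pulsed in the last 8 h. Cells were harvested and counted by scintillation. Values are means ±SD of triplicate cultures.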

[13] = tested on: U266, OPM1, and RPMI MM cell lines; experiment: RNA synthesis assay in p53-mutated MM cell lines; assay type: cell-based, human; settings: 0-100nM, 24h
In short: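 p53-mutant U266, OPM1 and RPMI cells (2–3 × 10³/well) were treated at 37°C with test compound (0–100 nM) for 2 and 24 h. [5′-³H]uridine was then added, and cells were harvested and counted by scintillation. Values are means ±SD of triplicate cultures.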

TAK1 = settings: read-out: IC50 TAK1; in vitro cell-free kinase assay; cited from earlier work
cyclin H-CDK7 (K7/H) [14] = experiment: in vitro cell-free kinase assay, cyclin H-CDK7; assay type: biochemical; settings: in vitro kinase assays, compared with CDK 1, 2, 3, 4, 5 and 9
cyclin H-CDK7 (K7/H) [15] = settings: read-out: IC50 K7/H; in vitro cell-free kinase assay; cited from earlier work
cyclin D3-CDK6 (K6/D3) [16] = experiment: in vitro cell-free kinase assay, cyclin D3-CDK6; assay type: biochemical; settings: in vitro kinase assays, compared with CDK 1, 2, 3, 4, 5 and 9
GSK-3β = settings: read-out: IC50 GSK-3β; in vitro cell-free kinase assay; cited from earlier work
Fms = settings: read-out: IC50 Fms; in vitro cell-free kinase assay; cited from earlier work
cyclin D3-CDK6 (K6/D3) [17] = settings: read-out: IC50 K6/D3; in vitro cell-free kinase assay; cited from earlier work
cyclin T1-CDK9 (K9/T1) = settings: read-out: IC50 K9/T1; in vitro cell-free kinase assay; cited from earlier work
cyclin B1-CDK1 (K1/B1) = settings: read-out: IC50 K1/B1; in vitro cell-free kinase assay; cited from earlier work
cyclin E-CDK2 (K2/E) = settings: read-out: IC50 K2/E; in vitro cell-free kinase assay; cited from earlier work
cyclin D1-CDK4 (K4/D1) = settings: read-out: IC50 K4/D1; in vitro cell-free kinase assay; cited from earlier work
MM.1S cells xenograft = experiment: MM xenograft murine model, anti-MM activity; assay type: in vivo, CB-17 SCID mice; settings: for maximum TGI (%): day 14 following end of treatment
In short: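 SCID mice were irradiated, then inoculated s.c. in the upper back 24 h later with MM.1S cells (2.5 × 10⁶ in methods; 3 × 10⁶ in 100 uL RPMI in legend). At ~100 mg tumour, mice were randomised to test compound in D5W pH5.2 or D5W vehicle, IV tail vein daily ×5 (n=8, 9, 10). Calipers every other day; volume = ½·L·W². TGI = 100 − T/C%; log10 cell kill from growth delay and doubling time; survival timed from first treatment day.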

SMILES: OC[C@H]1OC(n2cnc3cc(Cl)c(Cl)cc32)[C@H](O)[C@@H]1O (stereo partly drawn) [DRB, 5,6-Dichloro-1—D-ribofuranosylbenzimidazole, reference compound]
- effect on RNA synthesis (MM.1S cells [1]; MM.1S, 2h, Suppl. Fig. S3): significantly inhibited RNA synthesis

SMILES: COCCN1CCN(Cc2ccc(-c3n[nH]c4c3C(=O)c3c(NC(=O)NN5CCOCC5)cccc3-4)cc2)CC1.Cl.Cl [RGB-286638, 1-(3-{4-[4-(2-Methoxyethyl)-piperazin-1-ylmethyl]-phenyl}-4-oxo-1,4-dihydroindeno[1,2-c]pyrazol-5-yl)-3-morpholin-4-yl-urea dihydrochloride]
- maximum percentage of body weight (BW) loss ([2]; 30mg/kg dosage schedule, day 5): 8.4%
- maximum percentage of body weight (BW) loss ([2]; 40 mg/kg dosing, day 15): 9.9%
- toxic deaths ([2]; 30 and 40 mg/kg IV daily for 5 days): No toxic deaths
- reduction of total level of transcripts (MM.1S cells [1]; BMSCs-stimulated MM.1S cells, 8h): ~ 50%
- effect on transcription (MM.1S cells [1]; BMSCs-stimulated MM.1S cells, 24h): blocked transcription
- reduction of RNA synthesis (MM.1S cells [1]; MM.1S, 50nM or 100nM, two hours): 50%
- miR-21-3p, miR-19a-5p, and miR-92a-1-5p levels [3]: significantly reduced
- apoptotic MM cells, Annexin/PI staining (MM.1S cells [4]): 25%
- IC50 (AMPK): 41 nM
- EC50 ([5]; 48 h, read-out: EC50, viability by MTT assay): 20 to 70 nM
- IC50 ([5]; read-out: IC50, MM cell proliferation): 50 to 100 nM
- IC50 (p35-CDK5 (K5/p35)): 5 nM
- IC50 (cyclin E-CDK3 (K3/E)): 5 nM
- IC50 (Jak2): 50 nM
- cytotoxicity in primary tumor cells from MM patients [6]: comparable cytotoxicity to MM cell lines
- NADH depletion (MM.1S cells [7]): 50%
- NADt depletion (MM.1S cells [7]): 30%
- effect on cell cycle (MM.1S cells [8]): G1 and G2/M cell cycle arrest
- IC50 (C-src): 25 nM
- effect on p-RNAPII S2/S5 [9]: rapid downregulation
- IC50 (MEK1): 54 nM
- p53 sequence specific DNA binding [10]: increased p53 DNA binding
- cells rescued from RGB-286638-induced cell death by p53 knockdown [11]: 14%
- cytotoxicity in healthy donor PBMCs (healthy donor PBMCs): less cytotoxicity
- reduction in DNA synthesis (MM.1S cells [12]; 8h): 60%
- effect on MM.1S proliferation (MM.1S cells [12]; 24h): complete block
- effect on RNA synthesis [13]: significant inhibition
- IC50 (TAK1): 5 nM
- fold less active against CDK 7 (cyclin H-CDK7 (K7/H) [14]): 44 fold
- IC50 (cyclin H-CDK7 (K7/H) [15]): 44 nM
- fold less active against CDK 6 (cyclin D3-CDK6 (K6/D3) [16]): 55 fold
- IC50 (GSK-3β): 3 nM
- IC50 (Fms): 1 nM
- IC50 (cyclin D3-CDK6 (K6/D3) [17]): 55 nM
- IC50 (cyclin T1-CDK9 (K9/T1)): 1 nM
- IC50 (cyclin B1-CDK1 (K1/B1)): 2 nM
- IC50 (cyclin E-CDK2 (K2/E)): 3 nM
- IC50 (cyclin D1-CDK4 (K4/D1)): 4 nM
- maximum TGI (%) (MM.1S cells xenograft; 30 mg/kg IV daily for 5 days): 85.06%
- maximum TGI (%) (MM.1S cells xenograft; 40 mg/kg IV daily for 5 days): 86.34%
- log10 cell kill (LCK Td: 4.5 days) (MM.1S cells xenograft; both treated groups (30 mg/kg and 40 mg/kg IV, 5 days)): 1.6
- survival, first death (MM.1S cells xenograft; both treated groups (30 and 40 mg/kg), controls day 24): 43 days

Reference: paper PMC3928098 (Leukemia, 2013)
